The list is not random: actives were taken first. Their share in the collection is about 0.89%.
Arrestin-AP2 inh – inhibitors of beta-arrestin/AP2 binding, primary screen, biochemical, GPCR trafficking, flow cytometry; AID 504490, 2011; inhibition, % at 10 µM; FITC-arrestin peptide / GST-AP2 beads; AP2 beta2 appendage carries R879A mutation; 0.31% of 340,000 active;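 active = inhibition above a set limit, near 3 SD of compounds lacking own fluorescence, cut at about 54% in these data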;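 also: plate controls were DMSO wells for no effect and 5 µM unlabelled arrestin peptide for full effect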
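Measured by: flow cytometry, FL1 (488/535 nm); Material: AP2 appendage R879A on GSH beads; Evaluation: percent response; Timing: pre-incubation 12 min, peptide binding 1 h, room temperature; Also added: 50 nM FITC-arrestin peptide; Medium: PBS with 0.05% Tween 20 and 0.1% BSA.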
hiPSC survival – enhancers of single-cell hiPSC survival, primary screen, ATPlite luminescence | 100% = ROCK inhibitor wells, 0% = DMSO | 0.044% of 360,000 active | AID 602274, 2012 | survival enhancement, % at 20 µM; in the data active = survival enhancement above about 18%;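 also: cells exposed to compounds for 16 hours before the ATP read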
ABCB6 inh MLPCN – ABCB6 transporter inhibitors, primary screen, K562-ABCB6 cells, flow cytometry, MLPCN library; ATP-binding cassette sub-family B member 6 (Homo sapiens), Q9NP58; K562-ABCB6 porphyrin accumulation, 1 h; active compounds read low; fluorescence ratio to DMSO, % at 10 µM; 0.19% of 360,000 active; AID 602162, 2011;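 active = fluorescence ratio to DMSO below 75%, the collection mean minus 3 SD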;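 also: signal is porphyrin accumulated inside mitochondria; 100% equals median channel fluorescence of DMSO control wells; lower ratio means ABCB6 inhibition with less porphyrin fluorescence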
Target sequence (Q9NP58 whole entry, looked up): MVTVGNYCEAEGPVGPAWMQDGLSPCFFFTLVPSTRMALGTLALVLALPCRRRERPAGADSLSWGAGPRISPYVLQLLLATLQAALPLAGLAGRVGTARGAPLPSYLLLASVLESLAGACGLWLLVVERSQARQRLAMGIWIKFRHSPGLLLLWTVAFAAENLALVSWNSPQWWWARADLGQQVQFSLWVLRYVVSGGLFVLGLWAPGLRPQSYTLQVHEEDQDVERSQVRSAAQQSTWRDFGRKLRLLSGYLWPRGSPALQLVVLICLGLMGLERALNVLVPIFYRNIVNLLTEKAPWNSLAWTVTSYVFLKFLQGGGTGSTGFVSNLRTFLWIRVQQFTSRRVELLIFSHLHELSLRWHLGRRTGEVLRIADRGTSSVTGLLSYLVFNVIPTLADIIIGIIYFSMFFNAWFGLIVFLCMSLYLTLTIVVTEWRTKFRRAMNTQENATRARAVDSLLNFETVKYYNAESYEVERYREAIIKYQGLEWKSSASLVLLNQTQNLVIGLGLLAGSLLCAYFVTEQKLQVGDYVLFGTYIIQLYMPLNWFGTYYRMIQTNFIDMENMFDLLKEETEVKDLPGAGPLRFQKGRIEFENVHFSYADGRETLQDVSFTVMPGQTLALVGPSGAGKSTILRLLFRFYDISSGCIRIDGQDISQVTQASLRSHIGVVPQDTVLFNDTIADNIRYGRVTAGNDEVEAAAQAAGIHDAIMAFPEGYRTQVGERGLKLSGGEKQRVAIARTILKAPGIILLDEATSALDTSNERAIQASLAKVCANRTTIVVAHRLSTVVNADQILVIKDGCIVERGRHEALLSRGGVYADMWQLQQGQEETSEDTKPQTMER
PG9 Ab binder – binders of HIV-1 gp120 antibody PG9, primary screen, biochemical, TR-FRET. HIV-1 gp120 / PG9 antibody interaction. TR-FRET gp120-PG9 antibody binding. inhibition, % at 6.7 µM. 0.43% of 360,000 active. AID 624416, 2012; in the data active = inhibition above about 8.5%
PG9 bind confirm – binders of anti-gp120 antibody PG9, confirmation, biochemical, TR-FRET; shares compounds with PG9 Ab binder; TR-FRET PG9 antibody binding; inhibition, % at 6.7 µM; 90% of 1,500 active; AID 651571, 2012; in the data active = inhibition above about 9%
PGV04 counter – binders of control antibody PGV04, counter-screen for PG9 antibody binder project, biochemical, TR-FRET, distinct HIV envelope site; 95% of 1,500 active; shares compounds with PG9 Ab binder; TR-FRET PGV04 antibody-gp120 binding; inhibition, % at 6.7 µM; in the data active = inhibition above about 9.5%
PG9 bind DR – small-molecule binders of antibody PG9, dose response, biochemical, TR-FRET, HIV-1 gp120 antibody. shares compounds with PG9 Ab binder. TR-FRET PG9 antibody-gp120 binding inhibition. IC50, µM. 95 tested, under 10 active. AID 651848, 2012; in the data active = IC50 below about 10 µM
PGV04 binding DR – binders of control antibody PGV04, dose response, counter-screen for PG9 antibody binder project, biochemical, TR-FRET, distinct HIV envelope site | TR-FRET binding to control antibody PGV04 | IC50, µM | 20% of 95 active | shares compounds with PG9 Ab binder
PG126 binding DR – binders of control antibody PG126, dose response, counter-screen for PG9 antibody binder project, biochemical, TR-FRET, distinct HIV envelope site; 20% of 95 active; IC50, µM; AID 651939, 2012; TR-FRET binding to antibody PG126, counterscreen; shares compounds with PG9 Ab binder
Numbers without * were called inactive; i = inactive; · = no result shown. Rule as the data show it, unless noted: active = IC50 below about 9 µM; inactive = the rest.

SMILES | Arrestin-AP2 inh | hiPSC survival | ABCB6 inh MLPCN | PG9 Ab binder | PG9 bind confirm | PGV04 counter | others
CC(C)CCNC(=O)CCCn1c(=O)[nH]c2ccc(Br)cc2c1=O | -2 | -2 | 122 | 0 | · | ·
Cc1ccc(NC(=O)NNC(=O)CSC2CCc3ccccc32)c(C)c1 (stereo not given) | · | · | · | 1 | · | ·
O=C(NC1CCCC1)C1C2C=CC3(CN(Cc4cccs4)C(=O)C13)O2 (stereo not given) | 0 | -1 | 104 | 29* | 9 | 9
COC(=O)[C@]12C[C@H](CC(=O)N3CCCCC3)C(=O)N(Cc3ccccc3)C1=C[C@H](C(C)(C)C)O[C@@H]2C | · | · | · | 0 | · | ·
CCCN1CCCCC(NC(=O)COCc2ccccc2)C1=O (stereo not given) | · | · | · | 1 | · | ·
COc1ccc2c(C)cc(SCC(=O)NC3CCCC3)nc2c1 | 5 | 0 | 92 | 11* | 15* | 29*
Cc1ccc(C(=O)C2=C(O)C(=O)N(Cc3cccnc3)C2c2ccc(Br)cc2)o1 (stereo not given) | -1 | 0 | 98 | 18* | 29* | 38*
CCOc1cc(CNC(=O)CCCn2c(=O)c3cccn3c3cccnc32)cc(OCC)c1OCC | -4 | 0 | 95 | 1 | · | ·
O=C1c2cccc3cccc(c23)C(=O)N1OS(=O)(=O)c1ccccc1 | 2 | 4 | 101 | 28* | 28* | 62*
Cc1cc(C)c(NC(=O)CSc2nc3ncc(Br)cc3[nH]2)c(Cl)c1 | 26 | 0 | 103 | 35* | 39* | 63*
C[C@@H]1CN([C@@H](C)CO)C(=O)CCCn2cc(nn2)CO[C@H]1CN(C)C(=O)Nc1ccc(F)cc1 | · | · | · | -1 | · | ·
CCN(C(=O)c1cc2c(=O)[nH]c3ccc(C)cc3c2s1)c1cccc(C)c1 | -15 | -1 | 98 | 0 | · | ·
OCc1ccccc1OCc1ccccc1 | · | · | · | 1 | · | ·
COC(=O)c1c(NC(=O)C2CCCCC2C(=O)O)sc2c1CCCCC2 (stereo not given) | 8 | 1 | 97 | 5 | · | ·
Cc1cc(NC(=O)c2cc(-c3ccccn3)nc3ccc(Br)cc23)no1 | 4 | 0 | 108 | 21* | 32* | 67*
COC(=O)c1cc2c(c3c4cc(OC)ccc4n(S(C)(=O)=O)c13)C(=O)N(C)C2 | · | · | · | 1 | · | ·
Cc1ccccc1COC(=O)CCCC1=NS(=O)(=O)c2ccccc2N1 | -7 | -1 | 100 | -1 | · | ·
S=c1[nH]nc(-c2cccc(Cl)c2)n1/N=C/c1ccc(-c2ccccc2Br)o1 | -10 | 1 | 99 | 1 | · | ·
C#CCn1c(=NC(=O)c2ccc(Br)s2)sc2cccc(OC)c21 | -4 | 0 | 137 | 11* | 15* | 26*
CCc1c(C(=O)O)[nH]c2ccc(Br)cc12 | 8 | -1 | 88 | 14* | 26* | 27*
Cc1sc2ncnc(Sc3ccccc3C(=O)O)c2c1C | -23 | 1 | 99 | 31* | 37* | 46*
COC(=O)[C@]12C[C@H](CC(=O)N3CCCCC3)C(=O)N(CCC3=CCCCC3)C1=C[C@H](COCc1ccccc1)O[C@@H]2C | · | · | · | 0 | · | ·
O=C1N(Cc2cccc(Cl)c2)C[C@@H]2C[C@@H](c3cccn3-c3cccnc3)N3CCC[C@@]123 | 5 | -2 | 94 | 17* | 10* | 19*
CC(=O)c1ccc(N2CCN(C(=O)c3ccc(-c4ccccc4)cc3)CC2)cc1 | 1 | 1 | 97 | 26* | 44* | 54*
CCOC(=O)CSc1nc2cc3c(cc2cc1C#N)OCO3 | 13 | -1 | 97 | 49* | 44* | 62*
SMILES | Arrestin-AP2 inh | hiPSC survival | ABCB6 inh MLPCN | PG9 Ab binder | PG9 bind confirm | PGV04 counter | others
O=C(NCc1ccccc1)[C@@H]1CCCN1C(=O)[C@H]1CCCN1C(=O)N1CCCCC1 | · | · | · | 1 | · | ·
CC(=O)OCC(=O)N1CCN(C(=O)C(=O)c2cccc(C(F)(F)F)c2)CC1 | · | · | · | 1 | · | ·
CC1=CC(=C(C#N)C#N)C=C(C)N1Cc1ccc(Cl)cc1 | 0 | -1 | 105 | 19* | 24* | 31*
Nc1nc2c(ncn2[C@@H]2O[C@H](C(=O)NCC3CCCCC3)[C@@H](O)[C@H]2O)c(=O)[nH]1 | · | · | · | 1 | · | ·
COC(=O)[C@]12C[C@H](CC(=O)NCc3cccc(C(F)(F)F)c3)C(=O)N(CCC3=CCCCC3)C1=C[C@H](COCc1ccccc1)O[C@@H]2C | · | · | · | 0 | · | ·
CC(NC(=O)c1c(N)[nH]c(C(=O)c2ccc(Cl)cc2)c1-c1ccc(Br)cc1)c1cccc2ccccc12 (stereo not given) | · | · | · | 0 | · | ·
Brc1ccc(-c2nn3c(-c4ccco4)nnc3s2)o1 | 11 | 0 | 103 | 16* | 20* | 37*
COC(=O)c1ccc(NC(=O)Nc2ccc(OC)c(OC)c2)cc1 | 0 | 1 | 99 | -1 | · | ·
Cc1sc2nc(SCC(=O)NCc3ccco3)n(C)c(=O)c2c1C | 11 | 2 | 83 | 2 | · | ·
CC(C(=O)NCc1ccco1)n1nc(-c2ccccc2)c2cc(Cl)ccc21 (stereo not given) | 21 | 1 | 99 | 9.9* | 14* | 22*
CN(C)S(=O)(=O)c1ccc(N2CCCC2)c(C(=O)NCc2cccc(C(F)(F)F)c2)c1 | -9 | -1 | 98 | 12* | 17* | 25*
Cc1ccc(NC(=O)CSc2nc3ncc(Br)cc3[nH]2)cc1C | 20 | 1 | 98 | 45* | 66* | 79*
OC1OC2COC(c3ccccc3)OC2C(O)C1O (stereo not given) | · | · | · | 1 | · | ·
c1coc(-c2nc3c4ccccc4ccn3c2Cc2ccsc2)c1 | · | · | · | -1 | · | ·
CCOC(=O)C1=C(COC(=O)Cc2ccccc2[N+](=O)[O-])NC(=O)NC1C (stereo not given) | · | -1 | 104 | -2 | · | ·
O=C(CCCn1c(=O)[nH]c2ccc(Br)cc2c1=O)NCc1ccc(Cl)cc1 | -9 | 1 | 90 | 16* | 18* | 32*
